The nature of data set [1]: Half life in rat plasma at 2 uM after 2 hrs by LC/MS-MS method. It counts as ADME, cell-free.
Data set [2] is described as follows: Chemical stability in PBS at pH 7.4 assessed as parent compound remaining at 1 uM at 37 degC after 24 hrs in presence of 10% MeCN by UPLC-MS method. It is filed as physicochemical. As to conditions: read-out: Stability. In short, it runs like this:
(§1)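 Compound incubated 24 h at 37 °C in 0.01 M PBS, pH 7.4, containing 10% MeCN.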

A short description of data set [3]: Apparent half life in PBS at pH 7.4 at 1 uM at 37 degC after 24 hrs in presence of 10% MeCN by UPLC-MS method. It is filed as physicochemical. As to conditions: read-out: t1/2(app). In short, it runs like this: as §1
In data set [4] the target is T1, Acid ceramidase (Homo sapiens) (UniProt Q13510).
T1 sequence (whole entry): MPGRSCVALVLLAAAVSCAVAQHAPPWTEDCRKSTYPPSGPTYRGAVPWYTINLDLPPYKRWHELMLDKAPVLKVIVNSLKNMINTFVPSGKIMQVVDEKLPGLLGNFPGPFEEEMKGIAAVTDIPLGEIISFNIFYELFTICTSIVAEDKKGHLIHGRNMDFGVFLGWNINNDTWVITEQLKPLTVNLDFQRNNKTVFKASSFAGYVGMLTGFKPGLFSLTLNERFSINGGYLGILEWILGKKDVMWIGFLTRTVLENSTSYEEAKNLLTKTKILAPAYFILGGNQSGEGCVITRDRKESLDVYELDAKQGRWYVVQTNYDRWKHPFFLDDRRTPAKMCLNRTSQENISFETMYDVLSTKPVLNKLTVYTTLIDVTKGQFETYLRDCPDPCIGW
Description: Inhibition of human acid ceramidase expressed in HEK293 cells at 50 uM using N-[(1S,2R)-2-hydroxy-1-(hydroxymethyl)-4-(2-oxochromen-7-yl)-oxybutyl]dodecanamide as substrate preincubated for 10 mins followed by substrate addition measured after 3 hrs by fluorescence assay relative to control. It is filed as cell-based. In short, it runs like this: (§2)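 Human acid ceramidase fluorogenic assay. IC50 taken as the mean of three determinations.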

Data set [5] has as its target T2, Fatty-acid amide hydrolase 1 (Homo sapiens) (UniProt O00519).
T2 sequence (whole entry): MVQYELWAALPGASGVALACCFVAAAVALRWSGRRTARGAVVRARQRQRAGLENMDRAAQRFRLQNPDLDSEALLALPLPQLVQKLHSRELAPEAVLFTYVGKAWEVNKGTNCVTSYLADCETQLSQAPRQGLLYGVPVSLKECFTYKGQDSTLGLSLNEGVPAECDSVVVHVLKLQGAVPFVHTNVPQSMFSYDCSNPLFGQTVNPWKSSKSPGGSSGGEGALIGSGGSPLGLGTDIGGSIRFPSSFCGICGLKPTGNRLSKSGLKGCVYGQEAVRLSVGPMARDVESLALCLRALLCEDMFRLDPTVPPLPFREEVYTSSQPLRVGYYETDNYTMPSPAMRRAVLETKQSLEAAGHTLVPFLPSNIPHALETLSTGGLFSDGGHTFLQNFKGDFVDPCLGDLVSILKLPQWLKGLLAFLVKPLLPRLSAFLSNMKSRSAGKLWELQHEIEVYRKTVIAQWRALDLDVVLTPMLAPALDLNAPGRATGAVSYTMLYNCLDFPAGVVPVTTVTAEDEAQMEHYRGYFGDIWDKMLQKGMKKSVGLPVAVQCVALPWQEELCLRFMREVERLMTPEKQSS
Description: Inhibition of human FAAH1 expressed in HEK293 cells at 10 uM using [3H]anandamide as substrate preincubated for 10 mins followed by substrate addition measured after 30 mins by liquid scintillation counting method relative to control.

Data set [6] is described as follows: Half life in mouse plasma at 2 uM after 2 hrs by LC/MS-MS method. It counts as ADME, cell-free.
The target in data set [7] is T3, N-acylethanolamine-hydrolyzing acid amidase (Homo sapiens, UniProt Q02083).
T3 sequence (Q02083 whole entry): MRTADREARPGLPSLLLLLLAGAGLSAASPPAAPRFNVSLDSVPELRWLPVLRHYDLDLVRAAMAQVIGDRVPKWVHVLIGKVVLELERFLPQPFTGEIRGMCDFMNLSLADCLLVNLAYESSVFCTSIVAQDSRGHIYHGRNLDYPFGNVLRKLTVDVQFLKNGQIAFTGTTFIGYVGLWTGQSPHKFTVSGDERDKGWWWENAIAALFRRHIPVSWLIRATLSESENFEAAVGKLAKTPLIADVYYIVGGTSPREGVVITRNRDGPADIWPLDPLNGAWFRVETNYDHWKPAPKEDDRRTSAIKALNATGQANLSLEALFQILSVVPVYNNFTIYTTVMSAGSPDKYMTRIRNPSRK
The experiment in a line: Inhibition of recombinant human spleen NAAA expressed in HEK293 cells using PAMCA as substrate preincubated for 10 mins followed by substrate addition measured after 50 mins by fluorescence assay.

The species named for another data set is Homo sapiens. The experiment in a line: Selectivity ratio of IC50 for human acid ceramidase to IC50 for recombinant human spleen NAAA. In short, it runs like this:
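Ratio of h-AC IC50 to h-NAAA IC50, each the mean of three determinations in fluorogenic assays. The NAAA was recombinant human enzyme overexpressed in HEK293 cells, purified, then activated for 3 h at 37 °C at pH 4.5 (phosphate/citrate, 3 mM DTT, 0.1% Triton X-100). The NAAA substrate was PAMCA (hexadecanamide of 7-amino-4-methylcoumarin).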

The target of another data set is T4, Acid ceramidase (Homo sapiens, UniProt Q13510).
T4 sequence (Q13510 whole entry): T1 sequence (whole entry)
Description: Inhibition of human acid ceramidase expressed in HEK293 cells using N-[(1S,2R)-2-hydroxy-1-(hydroxymethyl)-4-(2-oxochromen-7-yl)-oxybutyl]dodecanamide as substrate preincubated for 10 mins followed by substrate addition measured after 3 hrs by fluorescence assay. It is filed as cell-based. In short, it runs like this:
as §2

Another data set has as its system Rattus norvegicus. Description: Oral bioavailability in Sprague-Dawley rat at 10 mg/kg after 15 to 1440 mins by UPLC/MS analysis. It counts as ADME, organism-based. The settings on record: in vivo.
Data set [8] relates to Mus musculus. Description: Analgesic activity in CD1 mouse assessed as inhibition of carrageenan-induced heat hyperalgesia at 0.5 to 50 ug/paw administered intraplantarly post carrageenan challenge measured over 2 to 48 hrs. It is filed as functional. In short, it runs like this: (§3)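 Male CD1 mice (25-30 g). Paw edema induced by λ-carrageenan (1% w/v in sterile water, 50 µl) injected into the left hind paw. A fresh suspension in 80% sterile saline/10% PEG-400/10% Tween 80 (10 µl per animal) was given by intraplantar injection just after carrageenan, as a single dose of 0.5–50 µg/paw. Edema was read by plethysmometer and heat hyperalgesia by behavioural test, both blind.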

Data set [9] has as its system Mus musculus. The experiment in a line: Antiinflammatory activity in CD1 mouse assessed as inhibition of carrageenan-induced paw edema at 0.5 to 50 ug/paw administered intraplantarly post carrageenan challenge measured over 2 to 48 hrs by plethysmometer. It counts as functional. In short, it runs like this:
as §3

The structures appear in SMILES notation. Activity calls are given as the source filed them. The calls are words filed in the database; no cut-off is given here. A value given as a limit tells only on which side of the number the result lay.

The inhibition is the percentage by which the read-out fell short of the control. One may read the IC50 as the concentration that inhibits the measured activity by half.

With `CON1C(=O)[C@@H](NC(=O)OCCCCC2CCCCC2)[C@@H]1C`, the half-life at 2 µM in [1] and in data set [6] was less than 5 min each time. In addition, in data set [2], the remaining at 24 h, 1 µM amounted to 97%. Besides, the half-life at 1 µM in [3] was greater than 1440 min. For the same molecule, the inhibition in [4] and in data set [5] was greater than 50% each time.
Turning to `CC(=O)N1C[C@H](NC(=O)OCCCCC2CCCCC2)C1=O`, the half-maximal inhibitory concentration (IC50) in [7] was greater than 50000 nM.
Turning to `C[C@H]1[C@H](NC(=O)OCCCCC2CCCCC2)C(=O)N1OCCCS(C)(=O)=O`, in the data set filed under Homo sapiens, the Ratio IC50 is greater than 1000. Moreover, the half-life at 2 µM in data set [1] and in data set [6] was less than 5 min in each case. Moreover, the remaining at 24 h, 1 µM in data set [2] amounted to 67%. Also, the half-life at 1 µM in data set [3] was greater than 1440 min. In addition, the inhibition in [4] and in data set [5] was greater than 50% throughout.
On to `CON1C[C@@H](NC(=O)OCCCCC2CCCCC2)C1=O`, for which, in [7], the IC50 worked out at 56 nM.
Turning to `C[C@H]1[C@H](NC(=O)OCCCCC2CCCCC2)C(=O)N1OC(C)(C)C`, the IC50 in data set [7] is greater than 50000 nM.
`CON1C[C@H](NC(=O)OCCCCC2CCCCC2)C1=O`: in data set [7], the IC50 is 16 nM.
Consider `C[C@H]1[C@H](NC(=O)OCCCCC2CCCCC2)C(=O)N1Oc1ccccc1`, for which the Ratio IC50 in the data set listed under Homo sapiens turned out to be 13. Also, the half-life at 2 µM in data set [1] and in [6] was less than 5 min throughout. Moreover, the remaining at 24 h, 1 µM in [2] is 63%. This molecule came in with an IC50 against Acid ceramidase of 300 nM. In addition, the half-life at 1 µM in data set [3] is greater than 1440 min. The same molecule had an inhibition in data set [5] greater than 50%.
As for `CCCCCCCCC(=O)N[C@H]1CNC1=O`, the F in the data set with Rattus norvegicus was found to be 67%. This molecule gave a half-life at 2 µM in [6] of 130 min.
As to `CN1C[C@H](NC(=O)OCCCCC2CCCCC2)C1=O`, the half-inhibitory concentration (IC50) in data set [7] worked out at 1980 nM.
Turning to `COC(=O)N1C[C@H](NC(=O)OCCCCC2CCCCC2)C1=O`, the 50% inhibitory concentration (IC50) in [7] was determined as 7180 nM.
Take `C[C@H]1[C@H](NC(=O)OCCCCC2CCCCC2)C(=O)N1Oc1ccc(S(C)(=O)=O)cc1`: the half-life at 2 µM in [1] and in data set [6] was less than 5 min throughout. On Acid ceramidase, this molecule yielded an IC50 of 2020 nM. Also, the half-life at 1 µM in data set [3] worked out at 727 min. Also, the inhibition result in the data set with Mus musculus [8] and in the data set with Mus musculus [9] was “Active” throughout. In data set [5], this molecule came in with an inhibition greater than 50%.

(Values after ChEMBL document CHEMBL4002575, “Progress in the development of β-lactams as N-Acylethanolamine Acid Amidase (NAAA) inhibitors: Synthesis and SAR study of new, potent N-O-substituted derivatives” (Eur J Med Chem, 2017).)
